# Compound activity from PubChem.
# The list is not random: actives were taken first. Their share in the collection is about 0.85%.
# TRPML3 agonist: human TRPML3 channel agonists, primary screen, cell-based, HEK293 TRPML3-YFP, Fluo-8 calcium fluorescence, 3 µM; Mucolipin-3 (Homo sapiens), Q8TDD5; 100% = the carbachol control signal; activation, % at 3 µM; 220,000 compounds, 0.29% hits; AID 1448, 2008;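 active = activation above its plate's cutoff, the mean activation of the plate's test wells plus 3 SD, cut at about 12% in these data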;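 note: 0% = DMSO only wells and 100% = carbachol wells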
#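 Material: HEK293 cells stably carrying human TRPML3-YFP; compound dosing: single dose, 3 µM final nominal compound, 0.3% DMSO final; incubation: 1-h 37 °C dye load, 5-s basal, 120-s post-compound reads; technique: Fluo-8 intracellular calcium fluorescence, excitation 470-495 nm, emission 515-575 nm; read-out basis: percent activation from peak-to-basal fluorescence ratio, scaled between DMSO and carbachol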
# OXTR potentiate: human OXTR potentiators, primary screen, fluorescence, CHO-OTR cells, Fluo-8 calcium. Fluo-8 calcium fluorescence, potentiator mode; 0% = oxytocin EC15, 100% = EC100. activation, % at 3 µM. 320,000 compounds, 0.061% hits. AID 2445, 2010;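 active = activation above that plate's cutoff, the mean activation of tested compounds plus 3 SD, cut at about 6.6% in these data, passing the limit was not always enough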;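 note: 100% uses oxytocin at 75 nM as the full agonist control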
# Target sequence (P30559 whole entry, looked up): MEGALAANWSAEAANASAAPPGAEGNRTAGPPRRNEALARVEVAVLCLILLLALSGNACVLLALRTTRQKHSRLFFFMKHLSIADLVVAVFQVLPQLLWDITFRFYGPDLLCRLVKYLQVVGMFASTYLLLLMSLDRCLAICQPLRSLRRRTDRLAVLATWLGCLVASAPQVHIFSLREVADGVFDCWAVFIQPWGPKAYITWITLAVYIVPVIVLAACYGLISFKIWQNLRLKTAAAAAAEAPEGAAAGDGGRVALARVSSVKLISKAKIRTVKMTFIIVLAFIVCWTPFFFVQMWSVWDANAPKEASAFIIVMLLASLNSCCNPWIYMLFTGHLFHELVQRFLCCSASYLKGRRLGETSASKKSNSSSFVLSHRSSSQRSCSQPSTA
#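 Material: human OTR in CHO cells. Compound: 3.0 µM, one dose. Timing: compound 6 min at room temperature before oxytocin, 100 s read. Evaluation: % activation of max/min ratio relative to oxytocin controls. Replication: single well per compound, singlicate. Signal: Fluo-8 calcium dye fluorescence.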
# CRFR2-BP ag: agonists of CRF-BP/CRF-R2 complex, primary screen, cell-based, HEK293, calcium dye fluorescence, uHTS; calcium dye fluorescence (FLIPR); percent of saturating CRF peptide response; activation, % at 13.2 µM; 350,000 compounds, 0.46% hits;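 active = activation of at least 50%, plus an integration ratio under a set limit after plate pattern correction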;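 note: plate controls were neutral control wells without compound for no effect and CRF at EC100 for full effect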
# zfTRPN1 agonist: zebrafish TRPN1 channel agonists, primary screen, cell-based, HEK293, calcium fluorescence | HEK293 zebrafish TRPN1-YFP, Fluo-8 calcium fluorescence; 100% = response to 87 µM carbachol | activation, % at 3 µM | 220,000 compounds, 0.18% hits | AID 1424, 2008;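 active = activation above its plate's cutoff, the mean activation of test wells on that plate plus 3 SD, cut at about 19% in these data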;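 note: 0% = DMSO alone and 100% = 87 µM carbachol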
#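 Control set: carbachol 87 µM as high control, DMSO as low control; system: HEK293 stable line with zebrafish TRPN1-YFP; read-out: % activation versus carbachol response; detection: intracellular calcium fluorescence with Fluo-8; doses: single test compound dose, 3 µM nominal, 0.3% DMSO; schedule: dye 1 h 37 °C plus 30 min RT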
# OXTR ag: human OXTR agonists, primary screen, fluorescence, CHO-OTR cells, Fluo-8 calcium | Fluo-8 calcium fluorescence; normalized: DMSO 0%, oxytocin 100% | 320,000 compounds, 0.32% hits | activation, % at 3 µM | Oxytocin receptor (Homo sapiens), P30559 | AID 2435, 2010;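 active = activation above the mean of all tested compounds plus 3 SD, cutoff set per screening run, cut at about 20% in these data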;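 note: peak over basal fluorescence ratio from a 100 s FLIPR kinetic read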
# V1aR counter: agonists of human V1a receptor, primary screen, counter-screen for OXTR agonist project, fluorescence, CHO-V1R cells; activation, % at 3 µM; Vasopressin V1a receptor (Homo sapiens), P37288; 320,000 compounds, 0.25% hits; Fluo-8 calcium fluorescence, agonist mode; 0% DMSO, 100% 3 nM vasopressin; AID 2797, 2010;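 active = activation above the mean activation of all tested compounds plus 3 SD, per screening run, cut at about 20% in these data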;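 note: signal is peak over basal fluorescence ratio across a 100 second FLIPR read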
# Starred values were filed as active, the others as inactive; nt = not tested or not shown.
SMILES,TRPML3 agonist,OXTR potentiate,CRFR2-BP ag,zfTRPN1 agonist,OXTR ag,V1aR counter
Cc1ccc2c(CC(=O)Nc3sccc3C(N)=O)coc2c1,0,-7,95*,2,2,1
Cc1ccc(-c2noc(CCC(=O)NCCCN3CCN(c4ccc(F)cc4)CC3)n2)cc1,3,-19,0,4,9,15
COc1ccc2nc(N3CCC(O)CC3)c(C#N)cc2c1,0,-9,52*,2,0,2
Cc1ccc(S(=O)(=O)N/N=C\c2cn(CC(N)=O)c3ccccc23)cc1C,nt,-1,0,nt,0,-1
Cc1ccccc1C(=O)NNC(=S)Nc1cccc(C(F)(F)F)c1,1,-9,13,1,4,3
Cc1cccc(N=Cc2[nH]c3ccc(Br)c(Cl)c3c2O)c1,3,-1,192*,4,7,2
Cc1ccc(SCc2ccc(C(=O)Nc3ccccc3Br)cc2)cc1,0,-9,74*,-1,-1,0
CC(=O)N1CCN(c2ccc(NC(=O)c3ccc(Cl)c([N+](=O)[O-])c3)cc2)CC1,nt,-11,-1,nt,1,8
O=S(=O)([O-])CCC[n+]1c(/C=C\Nc2ccccc2)oc2ccc(-c3ccccc3)cc21,25*,nt,nt,119*,nt,nt
Cc1ccc(C(=O)NC(=S)NNC(=O)c2ccccc2)cc1,nt,-23,121*,nt,82*,89*
CCOC(=O)NC(NCc1ccccc1Cl)(C(F)(F)F)C(F)(F)F,1,-16,-1,0,-3,-1
CCCOc1ccc(-c2c(C(=O)N/N=C/c3ccc(OCC)cc3)nnn2-c2nonc2N)cc1,0,10,1,0,1,0
COc1ccc(-c2cc(C(F)(F)F)c3c(n2)sc2c(O)cc(=O)[nH]c23)c(OC)c1,2,-7,80*,3,9,10
COc1ccccc1/C=C1/SC(=S)N(CCC(=O)Nc2cccnc2)C1=O,nt,-16,3,nt,0,2
COc1ccc(CN2CCCCC2C)cc1C (configuration not stated),2,-17,162*,0,0,1
COc1cccc(CNCc2ccc(OC)cc2OC)c1,nt,-1,0,nt,2,3
CCC(CC)NC(=O)c1nn(Cc2ccccc2)c(=O)c2ccccc12,nt,0,1,nt,-1,-1
CN(C(=O)COC(=O)c1ccccc1SCC(=O)N1CCCC1)c1ccccc1,nt,-12,-2,nt,3,10
Cc1cccc(Oc2ccc(NC(=O)c3ccccc3C(=O)O)cc2)c1C,1,-2,81*,1,3,2
COC1OC(COCc2ccccc2)C(N)C(OCc2ccccc2)C1OCc1ccccc1 (configuration not stated),nt,nt,0,nt,nt,nt
COC(=O)c1cc(NC(=S)NCc2ccc(Cl)cc2)cc(C(=O)OC)c1,2,-10,14,12,17,14
COC(=O)c1c(NC(=O)CN2CCC3(O)CCCCC3C2c2ccccc2OC)sc(C)c1C (configuration not stated),0,-1,53*,-1,-2,1
O=C(O)c1ccccc1-c1ccc(/C=c2\sc3nc4cc(Br)cnc4n3c2=O)o1,1,2,157*,-1,1,1
O=C(Nc1cccc(CNCCc2c[nH]c3ccccc23)c1)c1ccccc1Cl,nt,-21,3,nt,18,12
CC(C)Cc1ccc(C(C)C(=O)OCC(=O)c2c[nH]c3ccccc23)cc1 (configuration not stated),7,-7,32,18,28*,23*
SMILES,TRPML3 agonist,OXTR potentiate,CRFR2-BP ag,zfTRPN1 agonist,OXTR ag,V1aR counter
CCCNC(=O)N1CCC(c2nc3ccccc3s2)CC1,nt,-13,-1,nt,1,4
COc1ccc2c(CC#N)c[nH]c2c1,1,-5,78*,-1,0,0
CCNC(=O)N1CCC(n2nccc2NC(=O)CCCc2ccccc2)CC1,nt,-6,0,nt,-1,0
COc1ccc(S(=O)(=O)N2CCC(C(=O)N[C@@H](C)C(=O)NCc3ccccn3)CC2)cc1,nt,nt,1,nt,nt,nt
O=C(OCC(=O)N1CCN(C(=O)c2ccco2)CC1)c1ccc(Cl)nc1,nt,2,1,nt,1,0
COc1cccc(-c2c(C(=O)N/N=C(\C)c3cccs3)nnn2-c2nonc2N)c1,nt,-7,41,nt,44*,60*
CCOC(=O)/C(C#N)=C(C)/C=C1\Sc2ccccc2N1CC,0,-8,122*,2,-1,3
CCOc1ccc(-c2c(C(=O)N/N=C/c3ccsc3)nnn2-c2nonc2N)cc1,nt,-9,0,nt,29*,21*
COc1cc(/C=C2\S/C(=N/S(=O)(=O)c3ccc(C)cc3)NC2=O)c([N+](=O)[O-])cc1OC,0,1,1,1,-1,-1
Nc1ccc(-c2c3ccc(=O)cc-3oc3cc(O)ccc23)c(C(=O)O)c1,nt,-13,232*,nt,167*,206*
CCOc1ccc(N(CC(=O)N2CCCC2)S(=O)(=O)c2ccc(F)cc2)cc1,nt,-4,0,nt,1,0
Cc1ccc(S(=O)(=O)N2c3ccccc3-c3c(ssc3=S)C2(C)C)cc1,1,-10,-2,-1,-3,0
Cc1ccc(S(=O)(=O)N(CCC(=O)NCc2ccc(S(N)(=O)=O)cc2)c2ccccc2)cc1,nt,nt,0,nt,nt,nt
Cc1cc(C)c(S(=O)(=O)c2ccccc2C)c(SCC(C)C)n1,1,-13,-1,0,-1,0
C#CCOCCOCCOCCNc1nc(N2CCN(C(=O)CCCCCCCCCCNC(=O)[C@H]([C@@H](C)CC)n3cc(CCCCCN)nn3)CC2)nc(N2CCN(C(=O)CCCCCCCCCCNC(=O)[C@H](CO)n3cc(CCCCCN)nn3)CC2)n1,nt,-18,77*,nt,22*,46*
CCCCNc1ccc2c3c(cccc13)C(=O)N(CCCC)C2=O,154*,nt,194*,283*,nt,nt
